Results as given in ChEMBL document CHEMBL1126169, “8-Polycycloalkyl-1,3-dipropylxanthines as potent and selective antagonists for A1-adenosine receptors” (J Med Chem, 1992).
pKi: −log10 of the molar value.

Legend:
[1] = molecular target: T1, Adenosine receptor A1 (Cavia porcellus, UniProt P47745); assay: Binding affinity against adenosine A1 receptor using N6-[3H]cyclohexyladenosine as radioligand in guinea pig forebrain membranes; assay type: cell membranes, Brain membranes
T1 sequence (P47745 whole entry): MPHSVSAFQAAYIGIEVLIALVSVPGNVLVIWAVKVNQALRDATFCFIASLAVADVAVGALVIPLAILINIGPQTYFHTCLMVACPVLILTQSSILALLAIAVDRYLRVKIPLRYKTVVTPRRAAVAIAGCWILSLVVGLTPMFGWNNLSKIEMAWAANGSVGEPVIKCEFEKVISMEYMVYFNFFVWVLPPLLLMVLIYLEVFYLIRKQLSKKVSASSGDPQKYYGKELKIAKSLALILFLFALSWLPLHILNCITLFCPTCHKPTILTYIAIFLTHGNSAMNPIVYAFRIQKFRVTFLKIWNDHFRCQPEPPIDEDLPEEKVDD

[2] = molecular target: T2, Adenosine A2 receptor (Rattus norvegicus, UniProt P29276+P30543); assay: Binding affinity against adenosine A2 receptor using N-[3H]-ethyladenosin-5''-uronamide as radioligand in rat striatal membranes.; assay type: cell membranes
[3] = molecular target: T1, Adenosine receptor A1; assay: Inhibition of N6-[3H]cyclohexyladenosine binding to guinea pig forebrain membrane Adenosine A1 receptor
[4] = molecular target: T1, Adenosine receptor A1; assay: Binding affinity against Adenosine A1 receptor using N6-[3H]cyclohexyladenosine in guinea pig forebrain membranes; assay type: cell membranes, Brain membranes
Outline: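 Guinea pig forebrain membranes in 50 mM Tris-HCl pH 7.7, pretreated with adenosine deaminase (2.0 units/mL, 30 min, 37 °C), 10 mg tissue per tube. Incubated with 1.1 nM [3H]cyclohexyladenosine, final DMSO <0.9%, for 90 min at 25 °C, then GF/C filtration and scintillation counting. Nonspecific binding defined with 10 µM R-PIA.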

[5] = molecular target: T2, Adenosine A2 receptor; assay: Binding affinity against Adenosine A2 receptor using N-[3H]-ethyladenosin-5''-uronamide in rat striatal membranes; assay type: cell membranes, Striatum, Membrane
[6] = molecular target: T1, Adenosine receptor A1; assay: Binding affinity against Adenosine A1 receptor using N6-[3H]cyclohexyladenosine in guinea pig membranes; assay type: cell membranes
[7] = Inhibitory activity against adenylate cyclase using (R)-N6-(2-[3H]-phenyl-1-methylethyladenosine as radioligand in rat adipocytes; assay type: cell-based
[8] = molecular target: Adenosine receptor A1 (Rattus norvegicus) (UniProt P25099); assay: Binding affinity against adenosine A1 receptor using N6-[3H]cyclohexyladenosine as radioligand in rat brain membranes
[9] = Binding affinity against adenylate cyclase using N-[3H]-ethyl adenosine-5-uronamide as radioligand in human platelet membranes; assay type: cell membranes
[10] = molecular target: T3, Adenosine receptor A1 (Rattus norvegicus, UniProt P25099); assay: Binding affinity against Adenosine A1 receptor using N6-[3H]cyclohexyladenosine in rat brain membranes; assay type: cell membranes
T3 sequence (P25099 whole entry): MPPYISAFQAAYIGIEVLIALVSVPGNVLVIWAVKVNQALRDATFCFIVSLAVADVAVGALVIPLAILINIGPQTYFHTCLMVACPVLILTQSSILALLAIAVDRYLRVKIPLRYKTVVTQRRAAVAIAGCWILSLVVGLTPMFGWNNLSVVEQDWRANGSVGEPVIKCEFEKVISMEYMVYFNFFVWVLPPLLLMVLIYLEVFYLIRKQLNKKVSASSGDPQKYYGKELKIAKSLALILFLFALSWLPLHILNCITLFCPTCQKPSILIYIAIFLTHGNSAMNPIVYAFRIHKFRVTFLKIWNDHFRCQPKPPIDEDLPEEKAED
Outline: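 Rat forebrain membranes were prepared like the guinea pig tissue. Tissue was homogenized in ice-cold 50 mM Tris-HCl pH 7.7, centrifuged at 50000g and washed. It was treated with ADA (2.0 units/mL) for 30 min at 37 °C, then used at 10 mg tissue/mL. Duplicate curves used five or more concentrations; IC50 from logit-log plots was converted to Ki by Cheng-Prusoff.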

## CCCn1c(=O)c2nc(-c3cc4ccccc4s3)[nH]c2n(CCC)c1=O
[1]
  pKi: < 4.00
[2]
  Ki: > 100000 nM

## CCCn1c(=O)c2nc(C3CC4CCC3C4)[nH]c2n(CCC)c1=O (configuration not stated)
[3]
  pKi: 8.36

## CCCn1c(=O)c2nc(-c3nn[nH]n3)[nH]c2n(CCC)c1=O
[1]
  pKi: < 5.00
[2]
  Ki: > 100000 nM

## CCCn1c(=O)c2[nH]c(C[C@H]3CC4CCC3C4)nc2n(CCC)c1=O (some centres not stated)
[1]
  pKi: 7.10

## CCCn1c(=O)c2nc(C(C)(C)CC)[nH]c2n(CCC)c1=O
[1]
  pKi: 7.64
[2]
  Ki: 1000 nM

## CCCn1c(=O)c2nc([C@@H]3CC4CCC3C4)[nH]c2n(CCC)c1=O (some centres not stated)
[1]
  pKi: 8.42
[2]
  Ki: 440 nM

## CCCn1c(=O)c2nc(-c3ccco3)[nH]c2n(CCC)c1=O
[1]
  pKi: 6.25
[2]
  Ki: 530 nM

## CCCCn1c(=O)c2nc(C34CC5CC(CC3C5)C4)[nH]c2n(CCCC)c1=O
[1]
  pKi: 8.00

## CCCn1c(=O)c2nc(-c3cc(S(=O)(=O)[O-])co3)[nH]c2n(CCC)c1=O.[K+]
[4]
  pKi: < 5.00
[5]
  Ki: > 10000 nM

## CCCn1c(=O)c2nc(C(C)(C)C)[nH]c2n(CCC)c1=O
[1]
  pKi: 7.51
[2]
  Ki: 2300 nM

## CCCn1c(=O)c2nc(C(C)(C)CCC)[nH]c2n(CCC)c1=O
[1]
  pKi: 7.60
[2]
  Ki: 2200 nM

## CCCn1c(=O)c2nc(C3C(C)(C)CCC3(C)C)[nH]c2n(CCC)c1=O
[2]
  Ki: > 100000 nM

## CC(C)Nc1ncnc2c1ncn2[C@@H]1O[C@H](CO)[C@@H](O)[C@H]1O
[1]
  pKi: 8.72

## CCCn1c(=O)c2nc(-c3cnns3)[nH]c2n(CCC)c1=O
[4]
  pKi: 5.36
[5]
  Ki: > 10000 nM

## CCCn1c(=O)c2nc(-c3cnsn3)[nH]c2n(CCC)c1=O
[2]
  Ki: > 10000 nM

## CCCn1c(=O)c2nc(CC3CC3)[nH]c2n(CCC)c1=O
[1]
  pKi: 6.92
[2]
  Ki: 1200 nM

## CCCn1c(=O)c2nc(-c3cc4ccccc4o3)[nH]c2n(CCC)c1=O
[1]
  pKi: < 5.00
[2]
  Ki: 1200 nM

## CCCn1c(=O)c2[nH]c(C34C[C@H]5C[C@@H](C3)C[C@@H](C4)C5)nc2n(CCC)c1=O
[1]
  pKi: 7.89

## OC[C@H]1OC(n2cnc3c(NC45C[C@H]6C[C@@H](C4)C[C@@H](C5)C6)ncnc32)[C@H](O)[C@@H]1O (some centres not stated)
[1]
  pKi: 7.14

## CCCn1c(=O)c2nc([C@@H]3CC4C=CC3C4)[nH]c2n(CCC)c1=O (some centres not stated)
[1]
  pKi: 8.37
[2]
  Ki: 480 nM

## CC[C@H](C)Nc1ncnc2c1ncn2C1O[C@H](CO)[C@@H](O)[C@H]1O (single isomer, unassigned)
[3]
  pKi: 9.10

## CCCn1c(=O)c2nc(C(O)(CC)CC)[nH]c2n(CCC)c1=O
[1]
  pKi: 6.77
[2]
  Ki: 12000 nM

## CC(C)Cn1c(=O)n(C)c(=O)c2[nH]c(C34CC5CC(CC3C5)C4)nc21
[3]
  pKi: 7.82

## Cn1c(=O)c2c(ncn2C)n(C)c1=O [CAFFEINE]
[1]
  pKi: 4.00

## CCCn1c(=O)c2nc(-c3cccn3C)[nH]c2n(CCC)c1=O
[1]
  pKi: 6.85
[2]
  Ki: 6000 nM

## CC(C)(C)CNc1ncnc2c1ncn2C1O[C@H](CO)[C@@H](O)[C@H]1O (some centres not stated)
[1]
  pKi: 7.77

## CCCn1c(=O)c2nc[nH]c2n(CCC)c1=O
[6]
  pKi: 6.00
[3]
  pKi: 5.85
[7]
  Kb: 940 nM

## CC1(Nc2ncnc3c2ncn3C2O[C@H](CO)[C@@H](O)[C@H]2O)CCCCC1 (some centres not stated)
[8]
  pKi: 7.15

## CCC(CC)Nc1ncnc2c1ncn2C1O[C@H](CO)[C@@H](O)[C@H]1O (some centres not stated)
[8]
  pKi: 9.12

## CCC(C)(C)Nc1ncnc2c1ncn2C1O[C@H](CO)[C@@H](O)[C@H]1O (some centres not stated)
[3]
  pKi: 7.80

## CCCn1c(=O)c2nc(C3CCC4CCCC43)[nH]c2n(CCC)c1=O (configuration not stated)
[1]
  pKi: 8.46
[3]
  pKi: 8.25
[2]
  Ki: 330 nM
[5]
  Ki: 560 nM

## CCCn1c(=O)c2nc(CC(C)(C)C)[nH]c2n(CCC)c1=O
[1]
  pKi: 7.31
[2]
  Ki: 6000 nM

## CCCn1c(=O)c2nc(C3c4ccccc4-c4ccccc43)[nH]c2n(CCC)c1=O
[4]
  pKi: 5.54
[5]
  Ki: > 100000 nM

## CCCn1c(=O)c2nc([C@H]3CC4C=CC3C4)[nH]c2n(CCC)c1=O (some centres not stated)
[1]
  pKi: 8.47
[2]
  Ki: 210 nM

## Cn1c(=O)c2[nH]c(C34CC5CC(CC3C5)C4)nc2n(C)c1=O
[1]
  pKi: 7.39

## OC[C@H]1OC(n2cnc3c(NCC4CC4)ncnc32)[C@H](O)[C@@H]1O (some centres not stated)
[8]
  pKi: 9.12

## OC[C@H]1OC(n2cnc3c(NC(C4CC4)C4CC4)ncnc32)[C@H](O)[C@@H]1O (some centres not stated)
[3]
  pKi: 9.12

## CCCn1c(=O)c2nc(C3(C)CCCCC3)[nH]c2n(CCC)c1=O
[1]
  pKi: 7.96
[2]
  Ki: 1200 nM

## CCCn1c(=O)c2nc(-c3cc4ccccc4n3C)[nH]c2n(CCC)c1=O
[1]
  pKi: < 4.00
[2]
  Ki: > 100000 nM

## Cn1c(=O)c2[nH]cnc2n(C)c1=O
[9]
  Kb: 5700 nM
[7]
  Kb: 4800 nM

## CC[C@@H](C)Nc1ncnc2c1ncn2[C@@H]1O[C@H](CO)[C@@H](O)[C@H]1O
[3]
  pKi: 8.89

## CCCn1c(=O)c2nc(C3Cc4ccccc4C3)[nH]c2n(CCC)c1=O
[1]
  pKi: 6.66
[2]
  Ki: 1700 nM

## CC(C)(C)Nc1ncnc2c1ncn2C1O[C@H](CO)[C@@H](O)[C@H]1O (some centres not stated)
[1]
  pKi: 7.70

## CCCn1c(=O)c2nc(CC34C[C@H]5C[C@@H](C3)C[C@@H](C4)C5)[nH]c2n(CCC)c1=O
[1]
  pKi: 6.06
[2]
  Ki: > 100000 nM

## CCCn1c(=O)c2nc(-c3csc(C)n3)[nH]c2n(CCC)c1=O
[1]
  pKi: 6.39
[2]
  Ki: 2300 nM

## OC[C@H]1O[C@@H](n2cnc3c(NC4CC5CCC4C5)ncnc32)[C@H](O)[C@@H]1O (some centres not stated)
[3]
  pKi: 9.15
[10]
  pKi: 9.04

## CCCn1c(=O)[nH]c(=O)c2[nH]c(C34CC5CC(CC3C5)C4)nc21
[3]
  pKi: 6.43
[5]
  Ki: > 100000 nM

## CCCn1c(=O)c2nc(C(C)(O)CC)[nH]c2n(CCC)c1=O (configuration not stated)
[1]
  pKi: 6.62
[2]
  Ki: 21000 nM

## CCCn1c(=O)c2nc(-c3cccs3)[nH]c2n(CCC)c1=O
[1]
  pKi: 6.68
[2]
  Ki: 1900 nM

## CCCC(CCC)Nc1ncnc2c1ncn2C1O[C@H](CO)[C@@H](O)[C@H]1O (some centres not stated)
[1]
  pKi: 8.48
